Laboratory results taken from ChEMBL document CHEMBL2203123, “Synthesis and biological evaluation of some hydrazone derivatives as new anticandidal and anticancer agents” (Eur J Med Chem, 2012).
In brackets after ≈: the same amount, converted by molar mass.

Experiments:
[1] = test system: NIH3T3; assay: Cytotoxicity against mouse NIH/3T3 cells after 24 hrs by XTT assay; type: cell-based; settings: NIH3T3, 24 h
In short: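 Mouse NIH3T3 fibroblasts grown in DMEM with fetal calf serum, penicillin/streptomycin, 37 °C, 5% CO2; 20,000 cells/well, treated after 24 h with 0.00316 µM-10 mM compound for 24 h. Viability via XTT (3 h, OD 480 nm, reference 680 nm); % inhibition computed and IC50 fitted by non-linear regression.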

[2] = test system: Candida albicans; assay: Antifungal activity against Candida albicans clinical isolate after 24 hrs by microdilution susceptibility assay; type: functional
In short: (§1)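 Broth microdilution in Mueller Hinton Broth, compounds from DMSO stocks diluted serially; inocula standardized to 10^6 CFU/mL (McFarland 0.5) from overnight MHB cultures. Plates held 37 °C for 24 h; MIC taken as first well without turbidity, aided by 1% tetrazolium violet added for 3 h at 37 °C. Ketoconazole reference.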

[3] = test system: Candida albicans; assay: Antifungal activity against Candida albicans ATCC 90028 after 24 hrs by microdilution susceptibility assay; type: functional; settings: ATCC 90028, 24 h; in short: as §1
[4] = test system: Candida parapsilosis; assay: Antifungal activity against Candida parapsilosis NRRL Y-12696 after 24 hrs by microdilution susceptibility assay; type: functional; settings: Lodderomyces parapsilosis, NRRL Y-12696, 24 h; in short: as §1
[5] = test system: A549; assay: Cytotoxicity against human A549 cells after 24 hrs by XTT assay; type: functional, cell-based; settings: A549, 24 h
In short: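 A549 cells in RPMI 1640 with 10% fetal calf serum, penicillin/streptomycin, 37 °C, 5% CO2; 20,000 cells/well seeded, after 24 h exposed to compounds at 0.00316 µM-10 mM for 24 h. XTT mitochondrial activity read at 480 nm (reference 680 nm) after 3 h; % inhibition per concentration, IC50 by non-linear regression.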

[6] = test system: Nakaseomyces glabratus; assay: Antifungal activity against Candida glabrata Osmangazi University clinical isolate after 24 hrs by microdilution susceptibility assay; type: functional; in short: as §1
[7] = test system: Cyberlindnera jadinii; assay: Antifungal activity against Candida utilis NRRL Y-900 after 24 hrs by microdilution susceptibility assay; type: functional; settings: Williopsis jadinii, NRRL Y-900, 24 h; in short: as §1
[8] = test system: Pichia kudriavzevii; assay: Antifungal activity against Candida krusei NRRL Y-7179 after 24 hrs by microdilution susceptibility assay; type: functional; settings: NRRL Y-7179, 24 h; in short: as §1
[9] = test system: Candida albicans; assay: Antifungal activity against Candida albicans ATCC 10231 after 24 hrs by microdilution susceptibility assay; type: functional; settings: ATCC 10231, 24 h; in short: as §1
[10] = test system: Nakaseomyces glabratus; assay: Antifungal activity against Candida glabrata Anadolu University clinical isolate after 24 hrs by microdilution susceptibility assay; type: functional; in short: as §1

Structure (SMILES)	MIC [2] [µg/mL]	MIC [3] [µg/mL]	MIC [4] [µg/mL]	MIC [6] [µg/mL]	MIC [7] [µg/mL]	MIC [8] [µg/mL]	MIC [9] [µg/mL]	MIC [10] [µg/mL]	IC50 [1] [mM]	IC50 [5] [mM]
CC(=O)N1CCN(c2ccc(OCC3COC(Cn4ccnc4)(c4ccc(Cl)cc4Cl)O3)cc2)CC1 (stereo not drawn) [KETOCONAZOLE]	3 (≈ 0.00565 mM)	31 (≈ 0.0583 mM)	3 (≈ 0.00565 mM)	15 (≈ 0.0282 mM)	15 (≈ 0.0282 mM)	3 (≈ 0.00565 mM)	15 (≈ 0.0282 mM)	1 (≈ 0.00188 mM)	–	–
Cn1nnnc1SCC(=O)N/N=C/c1cccc([N+](=O)[O-])c1	> 8000	> 8000	> 8000	> 8000	> 8000	> 8000	> 8000	> 8000	2	> 10
Cn1nnnc1SCC(=O)N/N=C/c1cccc(O)c1	> 8000	> 8000	> 8000	> 8000	> 8000	> 8000	> 8000	> 8000	3.16	4.5
COc1ccccc1/C=N/NC(=O)CSc1nnnn1C	> 8000	> 8000	> 8000	> 8000	> 8000	> 8000	> 8000	> 8000	3.16	7
Cn1nnnc1SCC(=O)N/N=C/c1ccccc1Br	> 8000	> 8000	> 8000	> 8000	> 8000	> 8000	> 8000	> 8000	0.02	2
C/C(=N\NC(=O)CSc1nnnn1C)c1ccc(Cl)cc1	> 8000	> 8000	> 8000	> 8000	> 8000	> 8000	> 8000	> 8000	0.1	6
Cn1nnnc1SCC(=O)N/N=C/c1cccc(Cl)c1	> 8000	> 8000	> 8000	> 8000	> 8000	> 8000	> 8000	> 8000	7.5	7.5
Cn1nnnc1SCC(=O)N/N=C/c1ccc(F)cc1	> 8000	> 8000	> 8000	> 8000	> 8000	> 8000	> 8000	> 8000	10	3.16
Cc1ccc(/C=N/NC(=O)CSc2nnnn2C)cc1	> 8000	> 8000	> 8000	> 8000	> 8000	> 8000	> 8000	> 8000	3.16	3.16
Cn1nnnc1SCC(=O)N/N=C/c1c(Cl)cccc1Cl	> 8000	> 8000	> 8000	> 8000	> 8000	> 8000	> 8000	> 8000	> 10	1
Cn1nnnc1SCC(=O)N/N=C/c1ccc(Cl)cc1Cl	> 8000	> 8000	> 8000	> 8000	> 8000	> 8000	> 8000	> 8000	2.14	0.5
C/C(=N\NC(=O)CSc1nnnn1C)c1ccccc1Cl	> 8000	> 8000	> 8000	> 8000	> 8000	> 8000	> 8000	> 8000	6	6.32
Cn1nnnc1SCC(=O)N/N=C/c1ccc([N+](=O)[O-])cc1	> 8000	> 8000	> 8000	> 8000	> 8000	> 8000	> 8000	> 8000	9.3	0.632
Cn1nnnc1SCC(=O)N/N=C/c1ccccc1O	> 8000	> 8000	> 8000	> 8000	> 8000	> 8000	> 8000	> 8000	> 10	> 10
C/C(=N\NC(=O)CSc1nnnn1C)c1cccc(Cl)c1	> 8000	> 8000	> 8000	> 8000	> 8000	> 8000	> 8000	> 8000	3.4	> 10
Cn1nnnc1SCC(=O)N/N=C/c1cccc(Br)c1	> 8000	> 8000	> 8000	> 8000	> 8000	> 8000	> 8000	> 8000	0.316	0.6

Second part, led by results:

MIC [2] [µg/mL]	MIC [3] [µg/mL]	MIC [4] [µg/mL]	MIC [6] [µg/mL]	MIC [7] [µg/mL]	MIC [8] [µg/mL]	MIC [9] [µg/mL]	MIC [10] [µg/mL]	Structure (SMILES)	IC50 [1] [mM]	IC50 [5] [mM]
> 8000	> 8000	> 8000	> 8000	> 8000	> 8000	> 8000	> 8000	COc1cccc(/C=N/NC(=O)CSc2nnnn2C)c1	0.6	> 10
> 8000	> 8000	> 8000	> 8000	> 8000	> 8000	> 8000	> 8000	Cn1nnnc1SCC(=O)N/N=C/c1ccccc1Cl	> 10	6.32
> 8000	> 8000	> 8000	> 8000	> 8000	> 8000	> 8000	> 8000	Cn1nnnc1SCC(=O)N/N=C/c1cccc(Cl)c1Cl	0.52	0.632
> 8000	> 8000	> 8000	> 8000	> 8000	> 8000	> 8000	> 8000	Cc1cccc(/C=N/NC(=O)CSc2nnnn2C)c1	6.25	2
> 8000	> 8000	> 8000	> 8000	> 8000	> 8000	> 8000	> 8000	Cn1nnnc1SCC(=O)N/N=C/c1ccc(Cl)cc1	2.1	0.1
> 8000	> 8000	> 8000	> 8000	> 8000	> 8000	> 8000	> 8000	Cc1ccccc1/C=N/NC(=O)CSc1nnnn1C	6.32	> 10
> 8000	> 8000	> 8000	> 8000	> 8000	> 8000	> 8000	> 8000	Cn1nnnc1SCC(=O)N/N=C/c1cccc(F)c1	6.32	6.32
> 8000	> 8000	> 8000	> 8000	> 8000	> 8000	> 8000	> 8000	C/C(=N\NC(=O)CSc1nnnn1C)c1ccc(Cl)cc1Cl	1	0.8
> 8000	> 8000	> 8000	> 8000	> 8000	> 8000	> 8000	> 8000	Cn1nnnc1SCC(=O)N/N=C/c1ccc(Br)cc1	10	> 10
> 8000	> 8000	> 8000	> 8000	> 8000	> 8000	> 8000	> 8000	Cn1nnnc1SCC(=O)N/N=C/c1ccccc1	9.7	3.16
> 8000	> 8000	> 8000	> 8000	> 8000	> 8000	> 8000	> 8000	CC(C)c1ccc(/C=N/NC(=O)CSc2nnnn2C)cc1	1.2	0.4
> 8000	> 8000	> 8000	> 8000	> 8000	> 8000	> 8000	> 8000	C/C(=N\NC(=O)CSc1nnnn1C)c1cc(Cl)ccc1Cl	1	1.5
> 8000	> 8000	> 8000	> 8000	> 8000	> 8000	> 8000	> 8000	Cn1nnnc1SCC(=O)N/N=C/c1ccc(C(F)(F)F)cc1	> 10	6.32
